# Test results reported in PubChem BioAssay.
# Values without a mark were called inactive. Results filed as inconclusive are left out. Calls of active or inactive are those of the source.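 Rule for the calls, unless noted: active = inhibition over a set limit, the all-compound mean plus 3 SD, in both replicate runs; inconclusive = over that limit in just one replicate run; inactive = at or under that limit in both runs.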
# What was measured:
# [1] = OD615 S. cerevisiae growth inhibition, permissive medium, pilot counter-assay, permissive growth control for S. cerevisiae lifespan shortening project (AID 705;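 active = growth inhibition above 25% in both replicates, a cutoff set 3 SD above the mean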); settings: OD615, 24 h, at 10 µM, active compounds read high
# Outline: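 Test system: Saccharomyces cerevisiae strain carrying genetically modified DeaD replicative-lifespan system; buffer or medium: SC raffinose/galactose permissive medium; dosing: one dose 10 µM, DMSO 0.25% final; times: 24 h exposure, 30 °C; measured by: OD at 615 nm; read-out basis: growth inhibition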
# [2] = Restrictive medium S. cerevisiae growth inhibition, OD615, pilot screen of yeast lifespan reduction project, restrictive growth control (AID 706;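 active = growth inhibition above a set limit, 3 SD over mean compound inhibition, in both replicates, cut at about 43% in these data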;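 note: modified DeaD lifespan yeast strain shifted to restrictive glucose medium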); settings: OD615, 48 h, at 10 µM, active compounds read high
# Outline: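 material = engineered S. cerevisiae DeaD strain | buffer or medium = glucose-based CSMM-D restrictive medium | dosing = one concentration, 10 µM final, 0.25% DMSO | schedule = 4 h pre-growth plus 48 h compound exposure, 30 °C | detection = OD615 absorbance reading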
# [3] = viability gain of MRP-1-high H69AR cells under doxorubicin, pilot screen, MRP-1 activator project, CellTiter-Glo, duplicate (AID 807;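 active = viability increase at or above a cutoff of the median across tested compounds plus 3 SD, cut at about 8.5% in these data, passing the limit was not always enough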;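 note: compound pretreatment 18-22 h then 72 h combined with doxorubicin; 0% = doxorubicin alone and 100% = vehicle without doxorubicin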); settings: H69AR viability with doxorubicin, CellTiter-Glo luminescence; at 10 µM; active compounds read high
# [4] = growth suppression of beta-catenin knockout HCT116, pilot screen, human colon tumor cells (AID 823;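 active = cell viability at or below a set limit in both duplicate runs, the limit being the all-compound median minus 4 SD, cut at about 23% in these data, passing the limit was not always enough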;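 note: 0% = wells killed by 20 µM Hyamine and 100% = untreated DMSO cell wells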); settings: CellTiter-Glo, 60 h, at 10 µM, active compounds read low
# [5] = growth suppression of PTEN-deleted HCT116, pilot screen, cell-based, HCT116 clonal line, CellTiter-Glo (AID 824;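 active = viability at or below 27.92% in each of two runs, the all-compound median minus 4 SD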;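 note: 0% = 20 µM Hyamine control and 100% = vehicle cell control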); settings: 60 h, at 10 µM, active compounds read low
# [6] = inhibitors of the yeast RAM network, pilot screen, dse1pr::URA3 reporter, 5-FOA selection (AID 869);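 note: 0% = DMSO wells with no growth and 100% = 10 µM 1-NA-PP1 with full growth; RAM network block rescues cells from 5-FOA so hits raise OD615 growth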; settings: S. cerevisiae dse1pr::URA3 5-FOA growth, OD615, 2 d; at 10 µM; active compounds read high; strain carries analog-sensitive mutant Cbk1 kinase
# [7] = RAM signaling pathway blockade in yeast – S. cerevisiae, Pdr1DBD-CYC8 efflux-inhibited sensitized strain, primary screen (AID 1298;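 active = RAM network inhibition above 8.4% in each of two replicates, 3 SD over the compound average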;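 note: 0% = DMSO untreated cells without growth and 100% = 10 µM 1-NA-PP1 full growth; higher means more yeast growth rescued from 5-FOA killing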); settings: S. cerevisiae cbk1-as DSE1-URA3 strain, 5-FOA growth OD615, 2 d; at 50 µM; active compounds read high
SMILES,growth inhibition [1] [%],growth inhibition [2] [%],viability increase [3] [%],viability [4],viability [5],inhibition [6] [%],RAM network inhibition [7] [%]
CCCCN(CC)CCNC(=O)Cn1cnc2sc(C)c(S(=O)(=O)N3CCOCC3)c2c1=O,-7.83,0.72,-0.05,99.5%,98.4%,2.3,0.78
c1ccc(-c2noc(CN3CCN(c4ccccc4)CC3)n2)cc1,-8.41,2.94,-2.27,94.5%,97.3%,0.125,3.29
O=c1oc(-c2cccs2)nc2sc3c(c12)CCCCC3,-8.22,-6.44,1.51,89%,80.3%,1.86,4.13
COCc1cc(C)nc(SCC(=O)Nc2cccc3cccnc23)c1C#N,-15.3,-12.6,-1.44,88.1%,86.4%,1.2,8.57
O=C(O)c1cc(S(=O)(=O)Nc2ccc3c(c2)OCCO3)c(Cl)cc1Cl,-5.69,3.62,-1.04,95.1%,88.4%,2.01,-0.21
CCCCCCc1c(O)nc(SCC(=O)O)[nH]c1=O,5.63,13.4,0.25,108%,101%,2.51,-0.58
COC(=O)c1cc(OC)c(OC)cc1NC(=O)c1c(-c2ccccc2Cl)noc1C,5.77,-2.39,-5.69,66.3%,60.2%,1.68,4.85
CC(C)Cc1nc(C(N)=O)c2[nH]c(=O)n(-c3ccc(F)cc3)c2n1,-21.3,-27.8,-2.13,100%,91.2%,3.68,8.63
Cc1cc(NC(=O)C2CC(c3ccc(F)cc3)=NO2)n(-c2ccccc2)n1 (configuration not stated),-12.7,2.08,0.96,97.1%,95.7%,1.16,-1.56
CCOC(=O)c1cnc2nc[nH]n2c1=O,1.53,11.7,2.64,104%,103%,0.33,-0.24
O=C1Nc2ccc(S(=O)(=O)N3CCCC3C(=O)O)c3cccc1c23 (configuration not stated),1.8,-5.75,-2.22,92.8%,96.8%,0.57,0.21
Cc1ccc(NC(=O)C2CCN(S(=O)(=O)c3cccc4cccnc34)CC2)nc1,2.12,-7.59,-2.71,88.1%,87.2%,-0.475,3.26
CCN(c1cccc(C)c1)c1ncnc2nc[nH]c12,-4.6,15.6,-3.73,103%,95.9%,0.95,0.64
O=C(C1CC1)N1CCc2cc(Br)cc(S(=O)(=O)NC3CCCCC3)c21,-3.11,-25.8,1.71,88.5%,89.4%,0.275,5.54
O=C(CSc1ccccc1)NCc1cccnc1,-4.86,-3.68,-1.64,99.5%,97%,0.995,0.53
O=C(CN1CCN(c2ccccc2F)CC1)c1ccc2cc[nH]c2c1,-12.6,-6.94,-4.1,100%,84.7%,2.02,0.99
COC(=O)COC(=O)CC(CC(N)=O)c1ccccc1 (configuration not stated),-8.58,-0.775,-0.29,95%,102%,2.13,3.07
O=C(CSc1cn(CCNC(=O)c2ccccc2)c2ccccc12)NCc1ccco1,-4.76,-10.4,-5.29,84.1%,84.3%,0.64,5.98

SMILES,growth inhibition [1] [%],growth inhibition [2] [%],viability increase [3] [%],viability [4],viability [5],inhibition [6] [%],RAM network inhibition [7] [%]
O=C(NCCc1ccc(Cl)cc1)c1nnc(Cc2ccc(Cl)cc2)o1,-3.81,3.52,0.2,103%,103%,2.82,7.52
CC(=O)CC(=O)Nc1cccc2c1CCCC2,-1.4,-1.66,-1.76,92.6%,91.5%,-0.665,1.72
Cc1cccc(OCC2=N/C(=C\N(C)C)C(=O)O2)c1,-21.7,-9.04,-0.64,97.2%,91.3%,1.48,2.9
Cc1c(C#N)c2ccccc2n1CCOc1ccccc1F,-5.92,-11.9,1.94,69.8%,68.5%,2.25,6.77
CC1CCC(NC(=O)Cn2cc3c(n2)CCCC3)CC1 (configuration not stated),-4.87,-6.18,1.57,110%,103%,-0.485,0.23
Nc1c(Br)cc(Br)c(N2CCCC2=O)c1Br,-6.31,-7.93,-2.68,92.6%,92.7%,1.68,0.63
CCCC(=O)NCCCCNC(=O)CCC,2.78,2.44,-0.9,96.4%,101%,0.09,4.07
O=C(C1CCCN(S(=O)(=O)c2cccc3cccnc23)C1)N1CCc2ccccc21 (configuration not stated),-2.7,-3.75,-5.63,68.7%,66.7%,1.5,3.58
O=C(Cc1cccs1)Nc1nnc(-c2ccncc2)s1,-0.91,3.21,2.53,108%,98.8%,0.38,0.83
Cn1nc(-c2ccc(Cl)cc2)c2cc(C(=O)NCCCN3CCCC3)sc21,-5.71,4.49,-8.31,2.27% (active),1.95% (active),1.23,0.73
Brc1cnc(N2CCCC2)nc1N1CCCCC1,-5.12,2.11,-2.63,86.2%,84.4%,2.09,0
CCc1cc(=O)oc2cc(OCC(=O)N(CC)CC)c(Cl)cc12,6.47,-5.33,1.34,109%,104%,-0.545,3.66
COc1ccc(NC(=O)C2CCN(S(=O)(=O)c3ccc(OC)c(OC)c3)CC2)c(OC)c1,-1.19,4.12,-0.83,94.7%,88.6%,1,1.41
CCC(=O)NCCc1cc2ccc(C)cc2[nH]c1=O,-3.85,-15.4,-1.94,110%,93.8%,2.58,0.78
O=C(O)c1ccc(NS(=O)(=O)c2ccc3c(c2)OCCO3)cc1,4.96,-3.53,0.04,107%,108%,0.975,1.55
COc1ccc(Cn2nnc3c(=O)[nH]c(C(=O)NCCc4ccc(F)cc4)nc32)cc1OC,-3.32,-2.82,-0.55,114%,100%,2.69,0.97
Cn1c(NC(=O)c2cccc(C(F)(F)F)c2)cc(=O)n(C)c1=O,-16,-5.14,-2.74,98.8%,94.5%,0.925,1.89
COc1ccccc1C(=O)Nc1nnc(-c2ccc(F)cc2)o1,-8.41,-13.1,0.01,101%,101%,0.59,2.59
